According to ChEMBL document CHEMBL1122032, “Dopaminergic activity of substituted 6-chloro-1-phenyl-2,3,4,5-tetrahydro-1H-3-benzazepines” (J Med Chem, 1982):
Activity calls are given as the source filed them. The rule behind the calls is not given here.

Legend:
Canis familiaris [1] = organism: Canis familiaris; experiment: Renal vascular resistance was calculated as the ratio of the mean arterial blood pressure / mean renal blood flow; Highly significant activity; format: functional, organism-based; conditions: Canis lupus familiaris
Canis familiaris [2] = organism: Canis familiaris; experiment: Renal blood flow was measured in dogs; Highly significant activity; format: functional, organism-based; conditions: Canis lupus familiaris; Kidney
[3] = Selectivity ratio of compound as ratio of ED15 relative to mean arterial blood pressure(MABP) ED20; format: functional
Summary of the method: (§1)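 Secondary renal screen in anesthetized dogs: cumulative dose-response by infusing drug at progressively increasing rates, 5 min per dose level. RVR ED15 is the average minimum cumulative dose lowering RVR by 15%; maximum effect is the average maximum % fall in RVR. Selectivity ratios are separations between RVR ED15 and doses giving 30% change in iliac vascular resistance, 20% in MABP, 20% in HR.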

Rattus norvegicus [4] = experiment: Central dopaminergic activity against contralateral rotation(1000) in lesioned rats at the dose of 10 mg/kg (p.o.) in 2 h; format: functional; conditions: route oral
Summary of the method: (§2)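 Oral dosing in rats with substantia nigra lesions, scoring contralateral rotations. RD1000 is the minimum dose producing 1000 turns in 2 h.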

[5] = Selectivity ratio of Compound as ratio of ED15 relative to iliac vascular resistance(IVR) ED30; format: functional; summary of the method: as §1
Rattus norvegicus [6] = organism: Rattus norvegicus; experiment: Adenylase cyclase activity in rat striatal membranes at the concentration of 10e-6; format: functional; conditions: Striatum, Membrane
Canis familiaris [7] = organism: Canis familiaris; experiment: Compound was evaluated for average maximum percent decrease in renal vascular resistance in dogs; format: functional, Canis lupus familiaris; summary of the method: as §1
Rattus norvegicus [8] = organism: Rattus norvegicus; experiment: Adenylase cyclase activity in rat striatal membranes at the concentration of 10e-5; format: functional; conditions: Striatum, Membrane
Canis familiaris [9] = organism: Canis familiaris; experiment: Renal vascular resistance was calculated as the ratio of the mean arterial blood pressure / mean renal blood flow; I=Inactive; format: functional, organism-based; conditions: Canis lupus familiaris
Canis familiaris [10] = experiment: Compound was evaluated for determining renal vascular resistance(iv) in dogs; format: functional, Canis lupus familiaris; summary of the method: as §1
Rattus norvegicus [11] = experiment: Central dopaminergic activity for minimum concentration which produced 500 rotations(ip) in 2 h; format: functional
Summary of the method: (§3)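 Rats with substantia nigra lesions scored for contralateral rotation after intraperitoneal dosing (routine), oral dosing for selected compounds, or intracaudal administration for intrinsic activity. RD500 and RD1000 are the minimum doses giving 500 and 1000 turns, respectively, in 2 h.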

[12] = Selectivity ratio of compound as ED15 relative to heart rate(HR) ED20; format: functional; summary of the method: as §1
Canis familiaris [13] = organism: Canis familiaris; experiment: Renal blood flow was measured in dogs; I=Inactive; format: functional, organism-based; conditions: Canis lupus familiaris; Kidney
Rattus norvegicus [14] = experiment: Central dopaminergic activity against contralateral rotation(1000) in lesioned rats(po) in 2 h; format: functional; summary of the method: as §2
Canis familiaris [15] = organism: Canis familiaris; experiment: Renal blood flow was measured in dogs; Significant activity; format: functional, organism-based; conditions: Canis lupus familiaris; Kidney
Rattus norvegicus [16] = organism: Rattus norvegicus; experiment: Adenylase cyclase activity in rat striatal membranes; format: functional, organism-based, Membrane; conditions: Striatum
Canis familiaris [17] = organism: Canis familiaris; experiment: Renal vascular resistance was calculated as the ratio of the mean arterial blood pressure / mean renal blood flow; Significant activity; format: functional, organism-based; conditions: Canis lupus familiaris
Rattus norvegicus [18] = experiment: Central dopaminergic activity for minimum concentration which produced 500 rotations at the dose of 10 mg/kg (i.p.) in 2 h; I=Inactive; format: functional, organism-based; set-up: dose 10 mg/kg; summary of the method: as §3
Rattus norvegicus [19] = experiment: Central dopaminergic activity for minimum concentration which produced 500 rotations at the dose of 10 mg/kg (i.p.) in 2 h; format: functional; conditions: route intraperitoneal; summary of the method: as §3
Rattus norvegicus [20] = experiment: Central dopaminergic activity for minimum concentration which produced 500 rotations at the dose of 2.0 mg/kg (i.p.) in 2 h; I=Inactive; format: functional, organism-based; set-up: dose 2 mg/kg; summary of the method: as §3
Rattus norvegicus [21] = experiment: Central dopaminergic activity for minimum concentration which produced 500 rotations at the dose of 2 mg/kg (i.p.) in 2 h; I=Inactive; format: functional, organism-based; set-up: dose 2 mg/kg; summary of the method: as §3

Structure (SMILES)	RBF (Canis familiaris [2])	Ratio [3]	Ratio [5]	DA response (Rattus norvegicus [6]) [%]	Decrease RVR (Canis familiaris [7]) [%]	DA response (Rattus norvegicus [8]) [%]	RVR (Canis familiaris [9])	RVR ED15 (Canis familiaris [10]) [mg/kg]	Ratio [12]	RBF (Canis familiaris [13])	other results
CC(=O)Oc1cc2c(c(Cl)c1OC(C)=O)CCNCC2c1ccccc1 (stereo not given)	Highly significant activity	–	–	–	–	–	–	–	–	–	RVR (Canis familiaris [1]): Significant activity
Br.C=CCN1CCc2c(cc(O)c(O)c2Cl)C(c2cccc(Cl)c2)C1 (stereo not given)	Highly significant activity	>6072	> 6070	92	38	83	inactive	0.022	>6072	–	RD1000 (Rattus norvegicus [4]): 1160 turns/2 h; RD500 (Rattus norvegicus [11]): 0.11 mg/kg
Br.Cc1cccc(C2CN(C)CCc3c2cc(O)c(O)c3Cl)c1 (stereo not given)	–	–	–	15	–	14	inactive	–	–	inactive	RD1000 (Rattus norvegicus [14]): 2 mg/kg; RD500 (Rattus norvegicus [11]): 0.041 mg/kg
Br.Oc1cccc(C2CNCCc3c2cc(O)c(O)c3Cl)c1 (stereo not given)	–	>6072	34	–	49	–	–	0.00035	1029	–	RBF (Canis familiaris [15]): Significant activity; EC50 (Rattus norvegicus [16]): 45 nM; RVR (Canis familiaris [17]): Significant activity; RD500 (Rattus norvegicus [18]): inactive
Br.C=CCN1CCc2c(cc(O)c(O)c2Cl)C(c2ccc(Cl)c(O)c2)C1 (stereo not given)	Highly significant activity	>319	–	–	39	–	–	0.019	>319	–	RVR (Canis familiaris [17]): Significant activity; RD500 (Rattus norvegicus [18]): inactive
CC(=O)Oc1cc2c(c(Cl)c1OC(C)=O)CCN(C)CC2c1ccccc1.Cl (stereo not given)	–	–	–	–	–	–	inactive	–	–	inactive	RD1000 (Rattus norvegicus [14]): 2.2 mg/kg; RD500 (Rattus norvegicus [11]): 0.025 mg/kg
COc1ccc(CN2CCc3c(cc(O)c(O)c3Cl)C(c3ccccc3)C2)cc1 (stereo not given)	Highly significant activity	–	–	–	–	–	–	–	–	–	RVR (Canis familiaris [1]): Significant activity; RD500 (Rattus norvegicus [18]): inactive
Br.OCCN1CCc2c(cc(O)c(O)c2Cl)C(c2ccccc2)C1 (stereo not given)	–	>6072	929	–	42	–	inactive	0.0045	>6072	–	RBF (Canis familiaris [15]): Significant activity; Contralateral turns in 2 h (Rattus norvegicus [19]): 1310 turns/2 h
Br.Oc1cc2c(c(Cl)c1O)CCNCC2c1cccc(Cl)c1 (stereo not given)	Highly significant activity	–	–	82	–	90	inactive	–	–	–	RD1000 (Rattus norvegicus [4]): 602 turns/2 h; RD500 (Rattus norvegicus [11]): 0.3 mg/kg
Cc1cccc(C2CN(Cc3ccco3)CCc3c2cc(O)c(O)c3Cl)c1 (stereo not given)	–	–	–	–	–	–	inactive	–	–	inactive	RD500 (Rattus norvegicus [20]): inactive
Br.Oc1ccc(C2CNCCc3c2cc(O)c(O)c3Cl)cc1Cl (stereo not given)	–	-3	-1	–	56	–	inactive	0.099	0	–	RBF (Canis familiaris [15]): Significant activity; RD500 (Rattus norvegicus [18]): inactive
CCCN1CCc2c(cc(O)c(O)c2Cl)C(c2ccccc2)C1 (stereo not given)	–	–	–	–	–	–	inactive	–	–	–	RBF (Canis familiaris [15]): Significant activity; RD500 (Rattus norvegicus [21]): inactive
Br.Cc1ccccc1C1CNCCc2c1cc(O)c(O)c2Cl (stereo not given)	–	–	–	30	–	55	inactive	–	–	inactive	Contralateral turns in 2 h (Rattus norvegicus [19]): 663 turns/2 h
Br.CCCCN1CCc2c(cc(O)c(O)c2Cl)C(c2ccccc2)C1 (stereo not given)	–	–	–	85	–	90	inactive	–	–	inactive	Contralateral turns in 2 h (Rattus norvegicus [19]): 611 turns/2 h
Cl.Oc1cc2c(c(Cl)c1O)CCN(Cc1ccco1)CC2c1ccccc1 (stereo not given)	Highly significant activity	>6072	> 6070	41	26	82	–	0.2	>6072	–	RVR (Canis familiaris [1]): Significant activity; Contralateral turns in 2 h (Rattus norvegicus [19]): 611 turns/2 h
